This note sets out measurements from ChEMBL document CHEMBL1759890, “3,5-Disubstituted-indole-7-carboxamides: the discovery of a novel series of potent, selective inhibitors of IKK-β” (Bioorg Med Chem Lett, 2011).

Bounds are passed on as bounds.

A word on the IC50: it is the concentration that inhibits the measured activity by half.

Test [1] has as its target T1, Serine/threonine-protein kinase TBK1 (Homo sapiens, UniProt Q9UHD2).
T1 sequence (Q9UHD2 whole entry): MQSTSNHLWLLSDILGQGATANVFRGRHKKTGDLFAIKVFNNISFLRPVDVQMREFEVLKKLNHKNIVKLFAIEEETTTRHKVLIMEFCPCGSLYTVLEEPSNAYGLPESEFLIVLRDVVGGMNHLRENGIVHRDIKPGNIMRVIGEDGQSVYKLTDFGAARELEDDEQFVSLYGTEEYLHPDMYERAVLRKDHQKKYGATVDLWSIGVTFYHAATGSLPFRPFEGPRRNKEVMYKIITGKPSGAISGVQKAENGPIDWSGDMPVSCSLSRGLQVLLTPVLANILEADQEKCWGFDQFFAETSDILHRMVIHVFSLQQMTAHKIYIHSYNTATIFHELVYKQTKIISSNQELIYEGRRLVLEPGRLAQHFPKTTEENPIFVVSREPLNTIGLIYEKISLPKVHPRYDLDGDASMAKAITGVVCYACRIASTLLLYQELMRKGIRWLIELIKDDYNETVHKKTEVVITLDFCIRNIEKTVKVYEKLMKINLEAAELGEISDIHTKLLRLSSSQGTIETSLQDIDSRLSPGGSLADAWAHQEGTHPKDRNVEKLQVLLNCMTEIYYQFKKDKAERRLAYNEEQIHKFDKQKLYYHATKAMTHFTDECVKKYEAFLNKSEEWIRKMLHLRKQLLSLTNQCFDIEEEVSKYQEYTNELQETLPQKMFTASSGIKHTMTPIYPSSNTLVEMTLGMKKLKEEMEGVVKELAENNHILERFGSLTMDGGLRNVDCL
The experiment in a line: Inhibition of TBK-1.

Test [2] deals with T2, Inhibitor of nuclear factor kappa-B kinase subunit beta (Homo sapiens, UniProt O14920).
T2 sequence (O14920 whole entry): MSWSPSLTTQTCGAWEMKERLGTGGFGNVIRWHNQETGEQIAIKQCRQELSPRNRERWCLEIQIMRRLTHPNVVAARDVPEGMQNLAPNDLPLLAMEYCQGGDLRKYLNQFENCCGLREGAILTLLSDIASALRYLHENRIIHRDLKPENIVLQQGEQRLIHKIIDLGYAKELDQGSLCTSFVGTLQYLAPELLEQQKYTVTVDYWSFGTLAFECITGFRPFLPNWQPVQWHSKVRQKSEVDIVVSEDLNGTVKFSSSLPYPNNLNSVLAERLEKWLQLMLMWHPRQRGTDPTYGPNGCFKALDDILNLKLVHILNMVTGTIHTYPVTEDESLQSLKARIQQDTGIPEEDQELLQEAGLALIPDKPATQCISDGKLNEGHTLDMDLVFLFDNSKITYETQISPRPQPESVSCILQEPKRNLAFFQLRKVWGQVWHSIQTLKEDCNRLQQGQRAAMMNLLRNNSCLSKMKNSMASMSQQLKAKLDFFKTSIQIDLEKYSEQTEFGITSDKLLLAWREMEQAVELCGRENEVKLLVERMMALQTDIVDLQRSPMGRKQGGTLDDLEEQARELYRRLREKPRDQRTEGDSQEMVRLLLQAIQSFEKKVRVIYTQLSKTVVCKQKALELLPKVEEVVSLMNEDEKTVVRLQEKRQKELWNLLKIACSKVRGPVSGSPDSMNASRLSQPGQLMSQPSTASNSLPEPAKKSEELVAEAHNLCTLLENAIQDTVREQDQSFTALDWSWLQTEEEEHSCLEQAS
The experiment in a line: Inhibition of IKK-beta.

In another test the target is T3, Aurora kinase A (Homo sapiens, UniProt O14965).
T3 sequence (O14965 whole entry): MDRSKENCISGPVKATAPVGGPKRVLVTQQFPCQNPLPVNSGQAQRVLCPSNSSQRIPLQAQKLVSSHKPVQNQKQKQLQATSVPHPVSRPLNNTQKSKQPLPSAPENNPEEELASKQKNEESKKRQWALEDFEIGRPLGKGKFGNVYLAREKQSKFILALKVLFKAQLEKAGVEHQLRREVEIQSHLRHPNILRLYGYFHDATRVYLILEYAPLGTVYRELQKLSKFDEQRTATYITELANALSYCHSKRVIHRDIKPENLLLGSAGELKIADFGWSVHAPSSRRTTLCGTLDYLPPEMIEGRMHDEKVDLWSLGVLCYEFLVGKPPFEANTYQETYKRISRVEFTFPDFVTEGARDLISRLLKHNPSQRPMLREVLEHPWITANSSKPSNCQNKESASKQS
The experiment in a line: Inhibition of Aurora A kinase.

A further test relates to PBMC. The experiment in a line: Antiinflammatory activity in human PBMC assessed as inhibition of LPS-induced TNF-alpha production. Type of test: functional, cell-based. In a few lines: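 Human peripheral blood mononuclear cells stimulated with LPS. Read-out is inhibition of TNF-α production, reported as pIC50.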
For test [3], the target named is T4, Inhibitor of nuclear factor kappa-B kinase subunit epsilon (Homo sapiens, UniProt Q14164).
T4 sequence (Q14164 whole entry): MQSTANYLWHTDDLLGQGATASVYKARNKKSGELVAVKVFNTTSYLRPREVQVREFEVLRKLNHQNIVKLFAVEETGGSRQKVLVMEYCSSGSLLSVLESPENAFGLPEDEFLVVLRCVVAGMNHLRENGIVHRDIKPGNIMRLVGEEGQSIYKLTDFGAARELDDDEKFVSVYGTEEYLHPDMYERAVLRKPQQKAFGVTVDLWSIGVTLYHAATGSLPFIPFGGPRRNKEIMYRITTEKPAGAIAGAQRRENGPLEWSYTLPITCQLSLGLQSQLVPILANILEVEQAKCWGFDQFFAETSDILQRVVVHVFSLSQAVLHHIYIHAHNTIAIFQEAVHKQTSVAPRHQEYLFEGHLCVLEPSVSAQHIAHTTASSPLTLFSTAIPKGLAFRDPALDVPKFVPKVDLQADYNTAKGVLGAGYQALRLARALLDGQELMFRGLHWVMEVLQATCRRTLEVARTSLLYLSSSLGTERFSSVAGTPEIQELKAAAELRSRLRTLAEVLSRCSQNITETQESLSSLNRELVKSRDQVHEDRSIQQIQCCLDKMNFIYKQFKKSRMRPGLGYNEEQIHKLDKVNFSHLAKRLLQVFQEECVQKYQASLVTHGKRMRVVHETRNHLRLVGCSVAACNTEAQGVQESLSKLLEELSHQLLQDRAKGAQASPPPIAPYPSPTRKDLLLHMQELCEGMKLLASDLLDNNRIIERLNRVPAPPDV
The experiment in a line: Inhibition of IKK-epsilon.

`CCCS(=O)(=O)N1CCC(c2c[nH]c3c(C(N)=O)cc(-c4ccccc4)cc23)CC1`: the IC50 in test [1] is more than 3160 nM; in test [2], 12.6 nM; on Aurora kinase A, 1260 nM; with PBMC it was 631 nM; in test [3], more than 3160 nM.
